Key:
[1] = system: MCF7; assay: Cytotoxicity against human MCF7 cells after 48 hrs by SRB assay; format: functional, cell-based; details: MCF7, 48 h
Summary of the method: (§1)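 Cells were seeded at 10^4 per well and allowed to attach for 24 h. They were then exposed to four compound concentrations (5, 12.5, 25, 50), each in triplicate wells, for 48 h at 37 °C in 5% CO2. Cells were fixed and stained with sulforhodamine B, washed with acetic acid, and bound dye was recovered in Tris-EDTA pH 7.4 and read on a plate reader. IC50 was taken from survival curves using the triplicate means.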

[2] = system: Mus musculus; assay: Toxicity in albino mouse assessed as mortality at 500 to 1000 mg/kg, […] after 24 hrs; format: organism-based; set-up: dose 500-1000 mg/kg; details: in vivo
Summary of the method: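 Albino mice (20-25 g) were split into 6 groups of 8. Compounds were given at 500, 750 and 1000 mg/kg; controls received buffer only. Toxic symptoms, mortality and postmortem findings were recorded 24 h after administration. LD50 was calculated by the Dm − Σ(z×d)/n formula.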

[3] = system: Mus musculus; assay: Antiinflammatory activity in methylated bovine serum albumin sensitized delayed-type hypersensitivity granuloma mouse model assessed as reduction of granuloma wet weight at 25 mg/kg, sc qd for 9 days; format: functional; details: 216 h, route subcutaneous
Summary of the method: (§2)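 Groups of 10 female mice (25 g) were sensitized sc over the inguinal lymph node with mBSA emulsion in saline, Freund's incomplete adjuvant and dextran. Three weeks later, two 6-mm hydroxyapatite discs soaked in mBSA (30 mg/mL saline) were implanted sc in the dorsum. Compounds at pH 7.4 were given sc into the scruff at 0.1 mL/10 g, daily from implantation to day 9. Granuloma wet and dry weights were recorded as % inhibition.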

[4] = system: Mus musculus; assay: Antiinflammatory activity in methylated bovine serum albumin sensitized delayed-type hypersensitivity granuloma mouse model assessed as reduction of granuloma dry weight at 25 mg/kg, sc qd for 9 days; format: functional; details: 216 h, route subcutaneous; summary of the method: as §2
[5] = system: Mus musculus; assay: Toxicity in albino mouse assessed as toxic symptoms at 500 to 1000 mg/kg, ip after 24 hrs; details: in vivo
[6] = system: Rattus norvegicus; assay: Antiarthritic activity in complete Freund's adjuvant-induced rat arthritis model assessed as reduction of paw volume in non-injected paw at 30 mg/kg, sc qd for 28 days; format: functional; details: 672 h, route subcutaneous
Summary of the method: (§3)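 Rat adjuvant-induced polyarthritis. Compounds were dissolved or suspended in sterile saline, sonicated as needed, brought to pH 7.0 with NaOH, and kept as frozen aliquots, fresh each dosing day. Dosing was sc once daily for 28 days, by body weight. The arthritic control group got vehicle sc. Injected and noninjected hindpaw volumes were measured on day 28 by mercury displacement plethysmography and expressed as % inhibition.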

[7] = system: Mus musculus; assay: Antiinflammatory activity in methylated bovine serum albumin sensitized delayed-type hypersensitivity granuloma mouse model assessed as reduction of granuloma dry weight at 100 mg/kg, sc qd for 9 days; format: functional; details: 216 h, route subcutaneous; summary of the method: as §2
[8] = system: Rattus norvegicus; assay: Antiarthritic activity in complete Freund's adjuvant-induced rat arthritis model assessed as reduction of paw volume in injected paw at 20 mg/kg, sc qd for 28 days; format: functional; details: 672 h, route subcutaneous; summary of the method: as §3
[9] = system: Rattus norvegicus; assay: Antiarthritic activity in complete Freund's adjuvant-induced rat arthritis model assessed as reduction of paw volume in non-injected paw at 10 mg/kg, sc qd for 28 days; format: functional; details: 672 h, route subcutaneous; summary of the method: as §3
[10] = system: HepG2; assay: Cytotoxicity against human HepG2 cells after 48 hrs by SRB assay; format: functional, cell-based; details: HepG2, 48 h; summary of the method: as §1
[11] = system: HCT-116; assay: Cytotoxicity against human HCT116 cells after 48 hrs by SRB assay; format: functional, cell-based; details: HCT-116, 48 h; summary of the method: as §1
[12] = system: Rattus norvegicus; assay: Antiarthritic activity in complete Freund's adjuvant-induced rat arthritis model assessed as reduction of paw volume in injected paw at 10 mg/kg, sc qd for 28 days; format: functional; details: 672 h, route subcutaneous; summary of the method: as §3
[13] = system: Rattus norvegicus; assay: Antiarthritic activity in complete Freund's adjuvant-induced rat arthritis model assessed as reduction of paw volume in injected paw at 50 mg/kg, sc qd for 28 days; format: functional; details: 672 h, route subcutaneous; summary of the method: as §3
[14] = system: Mus musculus; assay: Antiinflammatory activity in methylated bovine serum albumin sensitized delayed-type hypersensitivity granuloma mouse model assessed as reduction of granuloma wet weight at 60 mg/kg, sc qd for 9 days; format: functional; details: 216 h, route subcutaneous; summary of the method: as §2
[15] = system: Mus musculus; assay: Antiinflammatory activity in methylated bovine serum albumin sensitized delayed-type hypersensitivity granuloma mouse model assessed as reduction of granuloma wet weight at 100 mg/kg, sc qd for 9 days; format: functional; details: 216 h, route subcutaneous; summary of the method: as §2
[16] = system: Rattus norvegicus; assay: Antiarthritic activity in complete Freund's adjuvant-induced rat arthritis model assessed as reduction of paw volume in injected paw at 30 mg/kg, sc qd for 28 days; format: functional; details: 672 h, route subcutaneous; summary of the method: as §3
[17] = system: Rattus norvegicus; assay: Antiarthritic activity in complete Freund's adjuvant-induced rat arthritis model assessed as reduction of paw volume in non-injected paw at 50 mg/kg, sc qd for 28 days; format: functional; details: 672 h, route subcutaneous; summary of the method: as §3
[18] = system: Mus musculus; assay: Antiinflammatory activity in methylated bovine serum albumin sensitized delayed-type hypersensitivity granuloma mouse model assessed as reduction of granuloma dry weight at 60 mg/kg, sc qd for 9 days; format: functional; details: 216 h, route subcutaneous; summary of the method: as §2
[19] = system: HeLa; assay: Cytotoxicity against human HeLa cells after 48 hrs by SRB assay; format: functional, cell-based; summary of the method: as §1
[20] = system: Rattus norvegicus; assay: Antiarthritic activity in complete Freund's adjuvant-induced rat arthritis model assessed as reduction of paw volume in non-injected paw at 20 mg/kg, sc qd for 28 days; format: functional; details: 672 h, route subcutaneous; summary of the method: as §3
[21] = system: Mus musculus; assay: Antiinflammatory activity in methylated bovine serum albumin sensitized delayed-type hypersensitivity granuloma mouse model assessed as reduction of granuloma wet weight at 50 mg/kg, sc qd for 9 days; format: functional; details: 216 h, route subcutaneous; summary of the method: as §2
[22] = system: Mus musculus; assay: Antiinflammatory activity in methylated bovine serum albumin sensitized delayed-type hypersensitivity granuloma mouse model assessed as reduction of granuloma dry weight at 50 mg/kg, sc qd for 9 days; format: functional; details: 216 h, route subcutaneous; summary of the method: as §2
[23] = system: Rattus norvegicus; assay: Antiarthritic activity in complete Freund's adjuvant-induced rat arthritis model assessed as reduction of paw volume in injected paw at 100 mg/kg, sc qd for 28 days; format: functional; details: 672 h, route subcutaneous; summary of the method: as §3
[24] = system: Rattus norvegicus; assay: Antiarthritic activity in complete Freund's adjuvant-induced rat arthritis model assessed as reduction of paw volume in non-injected paw at 100 mg/kg, sc qd for 28 days; format: functional; details: 672 h, route subcutaneous; summary of the method: as §3

SMILES: CCOP(=O)(OCC)C1(P(=O)(OCC)OCC)C(=S)c2ccccc2N1C
- IC50 [1]: 16.5 µM
- Activity [2]: Non-toxic
- inhibition in vivo at 25 mg/kg [3]: 33%
- inhibition in vivo at 25 mg/kg [4]: 36%
- Activity [5]: Non-toxic
- inhibition in vivo at 30 mg/kg [6]: 70%
- inhibition in vivo at 100 mg/kg [7]: 48%
- inhibition in vivo at 20 mg/kg [8]: 23%
- inhibition in vivo at 10 mg/kg [9]: 45%
- IC50 [10]: 14.7 µM
- IC50 [11]: 8.27 µM
- inhibition in vivo at 10 mg/kg [12]: 15%
- inhibition in vivo at 50 mg/kg [13]: 30%
- inhibition in vivo at 60 mg/kg [14]: 45%
- inhibition in vivo at 100 mg/kg [15]: 38%
- inhibition in vivo at 30 mg/kg [16]: 32%
- inhibition in vivo at 50 mg/kg [17]: 68%
- inhibition in vivo at 60 mg/kg [18]: 45%
- IC50 [19]: 15.2 µM
- inhibition in vivo at 20 mg/kg [20]: 55%

SMILES: CCN(CC)c1ccc(C2=NC(P(=O)(O)O)(P(=O)(O)O)C(=S)c3ccccc32)cc1
- inhibition in vivo at 50 mg/kg [21]: 16%
- inhibition in vivo at 50 mg/kg [22]: 26%
- inhibition in vivo at 100 mg/kg [7]: 30%
- inhibition in vivo at 50 mg/kg [13]: < 5%
- inhibition in vivo at 100 mg/kg [15]: 23%
- inhibition in vivo at 50 mg/kg [17]: 10%
- inhibition in vivo at 100 mg/kg [23]: 18%
- inhibition in vivo at 100 mg/kg [24]: 24%

SMILES: CCOP(=O)(OCC)C1(P(=O)(OCC)OCC)Nc2ccccc2C1=S
- inhibition in vivo at 25 mg/kg [3]: 24%
- inhibition in vivo at 25 mg/kg [4]: 30%
- inhibition in vivo at 30 mg/kg [6]: 58%
- inhibition in vivo at 100 mg/kg [7]: 46%
- inhibition in vivo at 20 mg/kg [8]: 7%
- inhibition in vivo at 10 mg/kg [9]: 48%
- inhibition in vivo at 10 mg/kg [12]: 5%
- inhibition in vivo at 50 mg/kg [13]: 15%
- inhibition in vivo at 60 mg/kg [14]: 31%
- inhibition in vivo at 100 mg/kg [15]: 44%
- inhibition in vivo at 30 mg/kg [16]: 11%
- inhibition in vivo at 50 mg/kg [17]: 64%
- inhibition in vivo at 60 mg/kg [18]: 42%
- inhibition in vivo at 20 mg/kg [20]: 60%

SMILES: CCOP(=O)(OCC)C1(P(=O)(OCC)OCC)C(=S)c2ccccc2N=C1c1ccccc1
- IC50 [1]: 15.6 µM
- inhibition in vivo at 25 mg/kg [3]: 13%
- inhibition in vivo at 25 mg/kg [4]: 22%
- inhibition in vivo at 30 mg/kg [6]: 68%
- inhibition in vivo at 100 mg/kg [7]: 48%
- inhibition in vivo at 20 mg/kg [8]: 12%
- inhibition in vivo at 10 mg/kg [9]: 40%
- IC50 [10]: 20.4 µM
- IC50 [11]: 22.8 µM
- inhibition in vivo at 10 mg/kg [12]: < 5%
- inhibition in vivo at 50 mg/kg [13]: 28%
- inhibition in vivo at 60 mg/kg [14]: 35%
- inhibition in vivo at 100 mg/kg [15]: 43%
- inhibition in vivo at 30 mg/kg [16]: 30%
- inhibition in vivo at 50 mg/kg [17]: 70%
- inhibition in vivo at 60 mg/kg [18]: 32%
- IC50 [19]: 27.1 µM
- inhibition in vivo at 20 mg/kg [20]: 60%

SMILES: CCOP(=O)(OCC)C1=C(S)c2ccccc2N(C)P1(=O)OCC (centres undefined)
- Activity [2]: Non-toxic
- inhibition in vivo at 25 mg/kg [3]: 33%
- inhibition in vivo at 25 mg/kg [4]: 50%
- Activity [5]: Non-toxic
- inhibition in vivo at 30 mg/kg [6]: 73%
- inhibition in vivo at 100 mg/kg [7]: 55%
- inhibition in vivo at 20 mg/kg [8]: 27%
- inhibition in vivo at 10 mg/kg [9]: 66%
- inhibition in vivo at 10 mg/kg [12]: 18%
- inhibition in vivo at 50 mg/kg [13]: 37%
- inhibition in vivo at 60 mg/kg [14]: 48%
- inhibition in vivo at 100 mg/kg [15]: 50%
- inhibition in vivo at 30 mg/kg [16]: 35%
- inhibition in vivo at 50 mg/kg [17]: 76%
- inhibition in vivo at 60 mg/kg [18]: 53%
- inhibition in vivo at 20 mg/kg [20]: 60%

SMILES: CCOP(=O)(OCC)C1(P(=O)(OCC)OCC)N=C(c2ccc(C)cc2)c2ccccc2C1=S
- IC50 [1]: 30.4 µM
- IC50 [10]: 25.2 µM
- IC50 [11]: 18.3 µM
- IC50 [19]: 26.7 µM

SMILES: O=P(O)(O)C(Cl)(Cl)P(=O)(O)O [CLODRONIC ACID]
- inhibition in vivo at 25 mg/kg [3]: 30%
- inhibition in vivo at 25 mg/kg [4]: 33%
- inhibition in vivo at 30 mg/kg [6]: 62%
- inhibition in vivo at 100 mg/kg [7]: 48%
- inhibition in vivo at 20 mg/kg [8]: 28%
- inhibition in vivo at 10 mg/kg [9]: 56%
- inhibition in vivo at 10 mg/kg [12]: 23%
- inhibition in vivo at 50 mg/kg [13]: 35%
- inhibition in vivo at 60 mg/kg [14]: 40%
- inhibition in vivo at 100 mg/kg [15]: 44%
- inhibition in vivo at 30 mg/kg [16]: 34%
- inhibition in vivo at 50 mg/kg [17]: 68%
- inhibition in vivo at 60 mg/kg [18]: 44%
- inhibition in vivo at 20 mg/kg [20]: 70%
